Molecules are shown by their SMILES. Calls of active or inactive are those of the source.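 How the source made its calls, unless noted: active means NADPH fluorescence slope more negative than the mean of all samples by about 3 SD, 99.7% confidence; inactive means the rest.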

The inhibition is the relative decrease from the control value, in per cent.

Experiment [1] is described as follows: inhibitors of TNFa-induced NFkB p65 translocation, primary screen, imaging, HUVEC, MLSMR starter and 10KST1 sets (AID 438;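 active means inhibition above 20% together with a positive visual image hit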;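 further: compound added about 3h40 before a 20 min TNFalpha stimulation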;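 on inhibition: signal is the nuclear over cytoplasmic p65 intensity ratio per well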). As to conditions: HUVEC TNFa-induced p65 nuclear translocation; cell count: measured here: nuclei count (cytotoxicity indicator), at 2.08 µM; inhibition: at 2 µM, stronger effect = higher value, 0% TNFa-plus-vehicle, 100% no-TNFa wells.
Experiment [2] is described as follows: endothelial E-selectin expression blockers – imaging, HUVEC, immunofluorescence, MLSMR starter and 10KST1 sets, primary screen (AID 487;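 active means visually confirmed hit in the image check and inhibition above 20%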;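 on inhibition: signal is fraction of cell area covered by stained E-selectin grains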;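 on nuclei count: 100% = median nuclei count of all wells on the same plate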). As to conditions: HUVEC TNFalpha-induced E-selectin immunofluorescence imaging, at 2 µM; inhibition: stronger effect = higher value; nuclei count: measured here: cell number, toxicity.
Experiment [3] can be described thus: Primary imaging screen for DUSP6 inhibitors that restore phospho-Erk in transfected HeLa cells, chemical complementation (AID 609;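 active means compounds giving at least 50% inhibition in the cell-based MKP-3 phosphatase rescue imaging test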;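 on inhibition: phospho-Erk level distribution per well compared with pooled transfected vehicle control wells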). As to conditions: HeLa MKP-3 transfected, phospho-Erk imaging KS statistic, at 10 µM, cells stimulated with TPA for 15 min.
The target of experiment [4] is Dual specificity protein phosphatase 6 (Homo sapiens) (UniProt Q16828). The experiment is described as above. To be noted: HeLa MKP-3 transfected, phospho-Erk imaging KS statistic; at 10 µM; stronger effect = higher value; cells stimulated with TPA for 15 min.
Sequence of Dual specificity protein phosphatase 6 (Homo sapiens) (Q16828 whole entry, looked up): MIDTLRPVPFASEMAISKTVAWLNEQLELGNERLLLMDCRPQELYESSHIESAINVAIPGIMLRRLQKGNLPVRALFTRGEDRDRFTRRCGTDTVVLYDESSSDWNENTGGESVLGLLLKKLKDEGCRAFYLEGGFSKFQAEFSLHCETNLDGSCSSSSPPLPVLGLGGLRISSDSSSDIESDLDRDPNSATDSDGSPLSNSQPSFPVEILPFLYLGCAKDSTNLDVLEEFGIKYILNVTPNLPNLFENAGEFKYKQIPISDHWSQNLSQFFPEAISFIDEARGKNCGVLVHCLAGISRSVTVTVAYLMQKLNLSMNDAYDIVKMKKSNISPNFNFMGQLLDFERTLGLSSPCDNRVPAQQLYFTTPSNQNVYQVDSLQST
Experiment [5] concerns the target Voltage-gated potassium channel subunit beta-2 (Rattus norvegicus) (UniProt P62483). In words: inhibitors of rat Kvbeta2 reductase activity – biochemical, NADPH fluorescence, primary screen (AID 622;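 active means fluorescence slope higher than the sample average by over 3 SD, cut at about -0.22 in these data, passing the limit was not always enough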;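 further: slope of raw intensity against log time taken from 70 to 1610 s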). As to conditions: recombinant KvBeta, 4-cyanobenzaldehyde reduction, at 10 µM, stronger effect = higher value.
The target is the same in experiment [6]. The experiment in a line: enhancers of rat Kvbeta2 NADPH turnover – biochemical, NADPH fluorescence, primary screen (AID 623).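 Further: fluorescence intensity change per second fitted from 20 to 320 s.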 To be noted: Recombinant KvBeta, NADPH fluorescence decrease slope, 10 min; at 10 µM; stronger effect = lower value.
Experiment [7] concerns the target Muscarinic acetylcholine receptor M4 (Homo sapiens) (UniProt P08173). The experiment in a line: M4-linked GIRK flux change, two-sided – cell-based, HEK293 M4/GIRK, thallium flux, BTC-AM, M4 allosteric agonist project, primary screen (AID 625;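 active means fluorescence slope after compound addition differing from the mean of all tested samples at 99.7% confidence, mostly higher but some lower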;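 further: thallium influx through GIRK channels coupled to M4 in HEK293 cells with BTC-AM dye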). To be noted: at 10 µM, actives lie on both sides. The gist of the method: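 assay system = HEK293 cells with M4 receptor and GIRK channels | medium = pH 7.3 thallium assay buffer | doses = 10 µM final, single point | timing = cells overnight at 37 °C, BTC-AM loading 1 h, reads 2 min total | signal = BTC-AM fluorescence, 1 Hz kinetic reads | read-out = post-addition slope, 15–24 s, of baseline-normalized fluorescence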

Experiment [8] in a line: inhibitors of larval lipid processing in zebrafish, primary screen, whole organism, PED6 fluorescence, gall bladder and intestine (AID 686;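 active means a full or partial loss of lipid-probe fluorescence in the fish gall bladder, intestine or both, judged by eye; inactive means no fluorescence loss, or compound toxic to the fish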;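 further: larvae 5 to 7 days old with five fish per well; signal comes from phospholipase A2 cleavage of quenched PED6 carried via bile; overnight exposure to compound and PED6 before scoring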). To be noted: Zebrafish larvae PED6 lipid processing, fluorescence scoring; screened at 20 µM (by protocol). The gist of the method:
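Also added: quenched phospholipase substrate PED6, 100 nM final, ingested by larvae; System: zebrafish larvae, 5-7 d; Quantity: 5 larvae per well; Compound: 20 µM single dose; Schedule: overnight compound and PED6 incubation; Read-out: visual per-well fluorescence inhibition score; Measured by: By-eye fluorescence microscopy; Medium: E3.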

The nature of experiment [9]: loss of swimming-algae plug formation – whole organism, Chlamydomonas reinhardtii, WT vs cilia-less mutant, absorbance, 96-well, primary screen (AID 463189;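 active means inhibition at or above 50% relative to wild type and mutant plate controls; inactive means inhibition below 50%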;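 further: 0% = wild type cc124 cells in DMSO and 100% = ciliumless bld1 mutant cells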). To be noted: Chlamydomonas reinhardtii gravitaxis, OD600 absorbance, 2 days; at 10 µM; stronger effect = higher value.
Setting [10] is: measured here: cell density z-score.
Where [11] appears, read: measured here: nuclear c-Myc green intensity z-score.
[12] abbreviates: measured here: nuclear pErk red intensity z-score, stronger effect = higher value.

Sequence of Voltage-gated potassium channel subunit beta-2 (Rattus norvegicus) (P62483 whole entry, looked up): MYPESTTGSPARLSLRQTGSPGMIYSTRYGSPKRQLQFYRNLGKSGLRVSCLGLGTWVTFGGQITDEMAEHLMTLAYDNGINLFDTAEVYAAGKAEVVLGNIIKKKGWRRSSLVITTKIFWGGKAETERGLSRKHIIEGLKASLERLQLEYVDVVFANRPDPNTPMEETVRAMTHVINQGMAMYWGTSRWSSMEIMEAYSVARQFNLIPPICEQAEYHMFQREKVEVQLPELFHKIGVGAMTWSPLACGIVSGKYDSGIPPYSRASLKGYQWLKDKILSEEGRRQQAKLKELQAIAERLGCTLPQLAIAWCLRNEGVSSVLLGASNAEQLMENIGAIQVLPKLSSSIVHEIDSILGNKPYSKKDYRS
Sequence of Muscarinic acetylcholine receptor M4 (Homo sapiens) (P08173 whole entry, looked up): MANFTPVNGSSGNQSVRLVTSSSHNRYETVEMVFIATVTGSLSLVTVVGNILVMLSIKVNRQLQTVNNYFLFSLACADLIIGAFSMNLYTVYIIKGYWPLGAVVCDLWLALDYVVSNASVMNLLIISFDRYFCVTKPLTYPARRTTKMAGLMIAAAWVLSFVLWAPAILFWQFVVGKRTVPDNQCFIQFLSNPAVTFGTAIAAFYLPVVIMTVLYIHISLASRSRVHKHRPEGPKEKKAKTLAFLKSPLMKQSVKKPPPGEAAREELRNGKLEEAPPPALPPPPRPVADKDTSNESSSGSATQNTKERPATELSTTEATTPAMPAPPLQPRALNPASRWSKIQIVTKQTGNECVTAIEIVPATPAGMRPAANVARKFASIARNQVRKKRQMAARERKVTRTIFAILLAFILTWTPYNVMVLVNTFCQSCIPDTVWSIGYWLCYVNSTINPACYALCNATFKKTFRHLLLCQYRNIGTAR

With `O=C(Cc1ccc(Cl)cc1)Nc1cccc(-c2nnc(-c3ccco3)o2)c1`, in experiment [1], the cell count was 695. The inhibition in experiment [1] was -4% (inactive); in experiment [2] it was 32.2% (inactive); in [4], 7.21% (inactive); in [9], 5.58% (inactive). In experiment [2], this compound yielded a nuclei count of 162%. Also, the z-score is 0.714 in experiment [3] (setting [10]), 1.13 in experiment [3] (setting [11]) and -0.033 in experiment [3] (setting [12]). Besides, the fluorescence slope in [5] is -0.476 (inactive); in [7], 0.006 (inactive). Also, the NADPH fluorescence slope in experiment [6] is -7.5e-05 (inactive). The outcome in experiment [8] was inactive.
With `COc1ccc(C2/C(=C(\O)c3ccc4c(c3)OCCO4)C(=O)C(=O)N2CCCN(C)C)cc1` (stereo unspecified), in experiment [1], the cell count was found to be 368. The inhibition in experiment [1] is -2.4% (inactive); in experiment [2], -14.3% (inactive); in experiment [4], 3.56% (inactive); in [9], -13.1% (inactive). This compound had a nuclei count in [2] of 131%. For the same compound, the z-score in [3] (setting [10]) is -2.04; in experiment [3] (setting [11]) it was 0.887; in experiment [3] (setting [12]), -0.106. Besides, the fluorescence slope in experiment [5] was -0.506 (inactive); in experiment [7], 0.00537 (inactive). For the same compound, the NADPH fluorescence slope in experiment [6] is -3.1e-05 (inactive). Moreover, in [8], the call was inactive.
As to `CCc1ccc(-c2cn3nc(C)c(C)nc3n2)cc1`, the cell count in experiment [1] was 539. Besides, the inhibition was -0.3% (inactive) in experiment [1], 5.5% (inactive) in experiment [2], 9.91% (inactive) in [4] and 23.7% (inactive) in experiment [9]. In experiment [2], this compound displayed a nuclei count of 143%. The z-score is 0.256 in experiment [3] (setting [10]), -1.56 in [3] (setting [11]) and -0.591 in experiment [3] (setting [12]). The fluorescence slope in experiment [5] is -0.0112 (inactive); in [7], 0.00271 (inactive). In addition, in experiment [6], the NADPH fluorescence slope was 2.5e-06 (inactive). In addition, in experiment [8], the compound was classed as inactive.
As to `O=c1c(-c2ccc(Cl)cc2)[n+]([O-])c2ccccc2n1O`, the cell count in experiment [1] was 517. In addition, the inhibition in experiment [1] is -16.1% (inactive); in experiment [2], -12.5% (inactive); in experiment [4], 15.9% (inactive); in [9] it was 33.5% (inactive). This compound registered a nuclei count in experiment [2] of 170%. In addition, the z-score in experiment [3] (setting [10]) is 0.0473; in experiment [3] (setting [11]) it was 0.796; in experiment [3] (setting [12]), 0.573. Moreover, the figures for the fluorescence slope in [5] and in [7] were -0.31 (inactive) and 0.0132 (active), respectively. The NADPH fluorescence slope in experiment [6] is -3.9e-05 (inactive). Besides, in experiment [8], the call was inactive.
With `CN1CCc2c(c3c(n2C)CCN(C)[C@@H]3c2cccnc2)[C@H]1c1cccnc1`, in experiment [1], the cell count came to 406. Besides, the inhibition in experiment [1] was -15.1% (inactive); in experiment [2], -320% (inactive); in experiment [4], 15.4% (inactive); in [9], 5.73% (inactive). For the same compound, the nuclei count in experiment [2] is 159%. In addition, the values for the z-score in [3] (setting [10]), in [3] (setting [11]) and in experiment [3] (setting [12]) were 0.329, -0.347 and 0.296, respectively. For the same compound, the fluorescence slope in experiment [5] was -0.478 (inactive); in experiment [7], 0.00388 (inactive). Also, the NADPH fluorescence slope in experiment [6] is -5.4e-05 (inactive). Also, the outcome in experiment [8] was “inactive; toxic”.
Regarding `CCN(CC)C(=O)C1CCN(c2ncnc3c2cnn3-c2ccc(C)cc2C)CC1`, the cell count in experiment [1] came out at 622. Moreover, the inhibition in [1] is -8.2% (inactive); in experiment [2], -52.3% (inactive); in experiment [4] it was 11.4% (inactive); in [9], 27.9% (inactive). The nuclei count in experiment [2] was determined as 178%. Further, the z-score was 1.38 in experiment [3] (setting [10]), -1.28 in experiment [3] (setting [11]) and 0.399 in [3] (setting [12]). For the same compound, the figures for the fluorescence slope in experiment [5] and in experiment [7] were -0.416 (inactive) and 0.00727 (inactive), respectively. The NADPH fluorescence slope in experiment [6] was -4.9e-05 (inactive). In experiment [8], the outcome was inactive.
In the case of `Cc1ccc(-n2ncc3c(NCCCOC(C)C)ncnc32)c(C)c1`, the cell count in experiment [1] stood at 586. The inhibition in experiment [1] is -13.1% (inactive); in experiment [2] it was 45.2% (inactive); in experiment [4], 1.42% (inactive); in experiment [9] it was 39% (inactive). In addition, the nuclei count in [2] was determined as 161%. The z-score is -1.65 in [3] (setting [10]), 1.1 in experiment [3] (setting [11]) and -0.077 in experiment [3] (setting [12]). Also, the fluorescence slope in [5] was -0.408 (inactive); in [7] it was 0.00603 (inactive). Besides, in experiment [6], the NADPH fluorescence slope is -4.3e-05 (inactive). Also, the call in [8] was inactive.

The values are drawn from PubChem BioAssay.
